Data from ChEMBL document CHEMBL1781932 (J Med Chem, 2011).
In brackets after ≈: the same amount, converted by molar mass.

Key:
Type in all cases: functional
Streptococcus pneumoniae [1] = assay: Antimicrobial activity against tetracycline-susceptible Streptococcus pneumoniae isolate 106 by CLSI dilution method
Summary of the method: (§1)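 Broth microdilution per CLSI in fresh cation-adjusted Mueller Hinton broth, kept at 4 °C before testing, with defibrinated horse blood added as appropriate. Strains were from ATCC. MIC in µg/mL. Runs were accepted when comparator antibiotics against ATCC quality-control strains fell within recommended ranges.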

Pseudomonas aeruginosa = assay: Antimicrobial activity against tetracycline-susceptible Pseudomonas aeruginosa isolate 111 by CLSI dilution method; summary of the method: as §1
Enterobacter cloacae = assay: Antimicrobial activity against tetracycline-susceptible Enterobacter cloacae isolate 108 by CLSI dilution method; summary of the method: as §1
Staphylococcus aureus [2] = assay: Antimicrobial activity against tetracycline-susceptible Staphylococcus aureus isolate 101 by CLSI dilution method
Staphylococcus aureus [3] = assay: Antimicrobial activity against methicillin-, tetracycline-resistant Staphylococcus aureus isolate 161 harboring tetM gene by CLSI dilution method
Klebsiella pneumoniae [4] = assay: Antimicrobial activity against tetracycline-resistant Klebsiella pneumoniae isolate 153 harboring tetA gene by CLSI dilution method
Klebsiella pneumoniae [5] = assay: Antimicrobial activity against tetracycline-susceptible Klebsiella pneumoniae isolate 109 by CLSI dilution method; summary of the method: as §1
Escherichia coli [6] = assay: Antimicrobial activity against tetracycline-susceptible Escherichia coli isolate 107 by CLSI dilution method; summary of the method: as §1
Acinetobacter baumannii = assay: Antimicrobial activity against tetracycline-susceptible Acinetobacter baumannii isolate 110 by CLSI dilution method; summary of the method: as §1
Escherichia coli [7] = assay: Antimicrobial activity against tetracycline-resistant Escherichia coli isolate 155 harboring tetA gene by CLSI dilution method
Enterococcus faecalis [8] = assay: Antimicrobial activity against tetracycline-susceptible Enterococcus faecalis isolate 103 by CLSI dilution method; summary of the method: as §1
Staphylococcus aureus [9] = assay: Antimicrobial activity against tetracycline-resistant Staphylococcus aureus isolate 158 harboring tetK gene by CLSI dilution method
Enterococcus faecalis [10] = assay: Antimicrobial activity against tetracycline-resistant Enterococcus faecalis isolate 159 harboring […] gene by CLSI dilution method
Streptococcus pneumoniae [11] = assay: Antimicrobial activity against tetracycline-resistant Streptococcus pneumoniae isolate 160 harboring tetM gene by CLSI dilution method

| Structure (SMILES) | MIC (Streptococcus pneumoniae [1]) | MIC (Pseudomonas aeruginosa) | MIC (Enterobacter cloacae) | MIC (Staphylococcus aureus [2]) | MIC (Staphylococcus aureus [3]) | MIC (Klebsiella pneumoniae [4]) | MIC (Klebsiella pneumoniae [5]) | MIC (Escherichia coli [6]) | MIC (Acinetobacter baumannii) | MIC (Escherichia coli [7]) | MIC (Enterococcus faecalis [8]) | MIC (Staphylococcus aureus [9]) | MIC (Enterococcus faecalis [10]) | MIC (Streptococcus pneumoniae [11]) |
| --- | --- | --- | --- | --- | --- | --- | --- | --- | --- | --- | --- | --- | --- | --- |
| CN(C)[C@@H]1C(O)=C(C(N)=O)C(=O)[C@@]2(O)C(O)=C3C(=O)c4c(cc5ccc(-c6ccccc6)cc5c4O)C[C@H]3C[C@@H]12 | > 32 µg/mL | > 32 µg/mL | > 32 µg/mL | 2 µg/mL (≈ 3.7 µM) | 8 µg/mL (≈ 14.8 µM) | > 32 µg/mL | > 32 µg/mL | > 32 µg/mL | > 32 µg/mL | > 32 µg/mL | 2 µg/mL (≈ 3.7 µM) | 4 µg/mL (≈ 7.4 µM) | 0.5 µg/mL (≈ 0.925 µM) | > 32 µg/mL |
| COCCOc1c2c(c(O)c3cc(CN4CCC4)ccc13)C(=O)C1=C(O)[C@]3(O)C(=O)C(C(N)=O)=C(O)[C@@H](N(C)C)[C@@H]3C[C@@H]1C2 | 0.0313 µg/mL (≈ 0.0515 µM) | > 32 µg/mL | 8 µg/mL (≈ 13.2 µM) | 0.25 µg/mL (≈ 0.411 µM) | 2 µg/mL (≈ 3.29 µM) | > 32 µg/mL | 8 µg/mL (≈ 13.2 µM) | 2 µg/mL (≈ 3.29 µM) | 4 µg/mL (≈ 6.58 µM) | 32 µg/mL (≈ 52.7 µM) | 0.5 µg/mL (≈ 0.823 µM) | 0.5 µg/mL (≈ 0.823 µM) | 2 µg/mL (≈ 3.29 µM) | 0.25 µg/mL (≈ 0.411 µM) |
| CN(C)[C@@H]1C(O)=C(C(N)=O)C(=O)[C@@]2(O)C(O)=C3C(=O)c4c(cc5ccc(CN(C)S(C)(=O)=O)cc5c4O)C[C@H]3C[C@@H]12 | 1 µg/mL (≈ 1.71 µM) | > 32 µg/mL | > 32 µg/mL | 2 µg/mL (≈ 3.42 µM) | 2 µg/mL (≈ 3.42 µM) | > 32 µg/mL | > 32 µg/mL | > 32 µg/mL | > 32 µg/mL | > 32 µg/mL | 2 µg/mL (≈ 3.42 µM) | 2 µg/mL (≈ 3.42 µM) | 2 µg/mL (≈ 3.42 µM) | 4 µg/mL (≈ 6.83 µM) |
| CN(C)[C@@H]1C(O)=C(C(N)=O)C(=O)[C@@]2(O)C(O)=C3C(=O)c4c(cc5ccc(F)cc5c4O)C[C@H]3C[C@@H]12 | 2 µg/mL (≈ 4.15 µM) | > 32 µg/mL | > 32 µg/mL | 0.5 µg/mL (≈ 1.04 µM) | 0.5 µg/mL (≈ 1.04 µM) | > 32 µg/mL | > 32 µg/mL | 16 µg/mL (≈ 33.2 µM) | 4 µg/mL (≈ 8.29 µM) | > 32 µg/mL | 0.25 µg/mL (≈ 0.518 µM) | 0.25 µg/mL (≈ 0.518 µM) | 0.5 µg/mL (≈ 1.04 µM) | 8 µg/mL (≈ 16.6 µM) |
| CN(C)c1cccc2c(O)c3c(cc12)C[C@H]1C[C@H]2[C@H](N(C)C)C(O)=C(C(N)=O)C(=O)[C@@]2(O)C(O)=C1C3=O | 4 µg/mL (≈ 7.88 µM) | > 32 µg/mL | > 32 µg/mL | 1 µg/mL (≈ 1.97 µM) | 2 µg/mL (≈ 3.94 µM) | > 32 µg/mL | > 32 µg/mL |  | 16 µg/mL (≈ 31.5 µM) | > 32 µg/mL | 1 µg/mL (≈ 1.97 µM) | 1 µg/mL (≈ 1.97 µM) | 2 µg/mL (≈ 3.94 µM) | 8 µg/mL (≈ 15.8 µM) |
| CCN(C)Cc1ccc2cc3c(c(O)c2c1)C(=O)C1=C(O)[C@]2(O)C(=O)C(C(N)=O)=C(O)[C@@H](N(C)C)[C@@H]2C[C@@H]1C3 | 0.125 µg/mL (≈ 0.233 µM) | > 32 µg/mL | 4 µg/mL (≈ 7.47 µM) | 0.25 µg/mL (≈ 0.467 µM) | 2 µg/mL (≈ 3.73 µM) | 32 µg/mL (≈ 59.7 µM) | 8 µg/mL (≈ 14.9 µM) | 2 µg/mL (≈ 3.73 µM) | 2 µg/mL (≈ 3.73 µM) | 16 µg/mL (≈ 29.9 µM) | 0.5 µg/mL (≈ 0.934 µM) | 0.5 µg/mL (≈ 0.934 µM) | 4 µg/mL (≈ 7.47 µM) | 0.25 µg/mL (≈ 0.467 µM) |
| CN(C)c1c2c(c(O)c3cc(F)ccc13)C(=O)C1=C(O)[C@]3(O)C(=O)C(C(N)=O)=C(O)[C@@H](N(C)C)[C@@H]3C[C@@H]1C2 | 2 µg/mL (≈ 3.81 µM) | > 32 µg/mL | > 32 µg/mL | 0.25 µg/mL (≈ 0.476 µM) | 1 µg/mL (≈ 1.9 µM) | > 32 µg/mL | > 32 µg/mL | > 32 µg/mL | 16 µg/mL (≈ 30.4 µM) | > 32 µg/mL | 0.25 µg/mL (≈ 0.476 µM) | 0.125 µg/mL (≈ 0.238 µM) | 0.25 µg/mL (≈ 0.476 µM) | 4 µg/mL (≈ 7.61 µM) |
| CCCOc1c2c(c(O)c3cc(CN4CCC4)ccc13)C(=O)C1=C(O)[C@]3(O)C(=O)C(C(N)=O)=C(O)[C@@H](N(C)C)[C@@H]3C[C@@H]1C2 | 0.0156 µg/mL (≈ 0.0264 µM) | 32 µg/mL (≈ 54.1 µM) | 16 µg/mL (≈ 27 µM) | 0.125 µg/mL (≈ 0.211 µM) | 2 µg/mL (≈ 3.38 µM) | 32 µg/mL (≈ 54.1 µM) | 8 µg/mL (≈ 13.5 µM) | 2 µg/mL (≈ 3.38 µM) | 1 µg/mL (≈ 1.69 µM) | 16 µg/mL (≈ 27 µM) | 0.25 µg/mL (≈ 0.423 µM) | 0.25 µg/mL (≈ 0.423 µM) | 2 µg/mL (≈ 3.38 µM) | 0.0625 µg/mL (≈ 0.106 µM) |
| CN(C)[C@@H]1C(O)=C(C(N)=O)C(=O)[C@@]2(O)C(O)=C3C(=O)c4c(c(OCC(O)CO)c5ccc(CN6CCC6)cc5c4O)C[C@H]3C[C@@H]12 (stereo not given in full) | 4 µg/mL (≈ 6.41 µM) | > 32 µg/mL | > 32 µg/mL | > 32 µg/mL | > 32 µg/mL | > 32 µg/mL | > 32 µg/mL | > 32 µg/mL | > 32 µg/mL | > 32 µg/mL | 32 µg/mL (≈ 51.3 µM) | > 32 µg/mL | > 32 µg/mL | 16 µg/mL (≈ 25.7 µM) |
